39 compounds from ChEMBL document CHEMBL1147446, “Antagonists of human CCR5 receptor containing 4-(pyrazolyl)piperidine side chains. Part 3: SAR studies on the benzylpyrazole segment” (Bioorg Med Chem Lett, 2004) can be followed below.

One may read the IC90 as the point of the concentration-response curve where the effect stands at 90%. Broadly, the IC50 is the point on the concentration scale where inhibition reaches its midpoint.

Assay [1] concerns HeLa. Nature of the assay: Antiviral activities in a cell culture HIV-1 infectivity inhibition assay using HeLa cells. Type of assay: functional. The conditions noted are these: Homo sapiens.
For assay [2], the target named is C-C chemokine receptor type 5 (Homo sapiens, UniProt P51681). Kind of assay: Inhibitory concentration for displacement of [125I]-MIP-1 alpha from recombinant human CC chemokine receptor 5 (CCR5) expressed in CHO cell. It counts as cell-based. The method, boiled down:
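Competitive binding to CCR5 on CHO cell membranes, read as displacement of [125I]-labeled MIP-1α. IC50 values are means of triplicate determinations. Standard errors were normally <15% within an assay. Assay-to-assay variation was within ±2-fold, judged from a standard compound.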
For orientation: Loss of bound radioactivity is the signal in a displacement assay; it reports binding, not function.

Assay [3] relates to HeLa. Kind of assay: Antiviral activities in a cell culture HIV-1 infectivity inhibition assay using HeLa cells plus 50% normal human serum. It counts as functional.

C-C chemokine receptor type 5, sequence (P51681 whole entry): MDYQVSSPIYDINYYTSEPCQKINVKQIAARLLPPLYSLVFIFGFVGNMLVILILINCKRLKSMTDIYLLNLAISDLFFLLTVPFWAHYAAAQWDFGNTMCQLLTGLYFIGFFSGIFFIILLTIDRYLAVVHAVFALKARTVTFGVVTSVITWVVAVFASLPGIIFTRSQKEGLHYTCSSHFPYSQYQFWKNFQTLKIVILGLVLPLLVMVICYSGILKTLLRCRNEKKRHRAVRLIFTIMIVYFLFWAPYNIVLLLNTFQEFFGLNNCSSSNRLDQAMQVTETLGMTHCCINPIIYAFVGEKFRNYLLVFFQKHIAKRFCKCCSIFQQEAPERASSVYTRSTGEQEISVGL

On to `CCn1nc(Cc2ccc(OC3CC3)cc2)cc1C1CCN(C[C@H]2CN([C@@H](C(=O)O)C3CCCCC3)C[C@@H]2c2cccc(F)c2)CC1`, for which the IC90 in assay [1] was below 0.14 nM; in assay [3], 33 nM. Moreover, the IC50 in assay [2] was determined as 0.2 nM.

In the case of `CCn1nc(Cc2ccc(OC)cc2)cc1C1CCN(C[C@H]2CN([C@@H](C(=O)O)C(C)C)C[C@@H]2c2cccc(F)c2)CC1`, the IC90 in assay [1] amounted to 0.4 nM; in assay [3] it was 100 nM. In assay [2], the IC50 is 1.3 nM.

Turning to `CC[C@H](C)[C@H](C(=O)O)N1C[C@H](CN2CCC(c3cc(Cc4ccc(-c5ccccc5)cc4)nn3CC)CC2)[C@@H](c2cccc(F)c2)C1`, the IC90 came to 0.4 nM in assay [1] and 33 nM in assay [3]. In addition, the IC50 in assay [2] was 0.3 nM.

`CCCCOc1ccc(Cc2cc(C3CCN(C[C@H]4CN([C@@H](C(=O)O)C(C)(C)C)C[C@@H]4c4cccc(F)c4)CC3)n(CC)n2)cc1`: the IC90 in assay [1] was 1.2 nM; in assay [3] it was 33 nM. Besides, the IC50 in assay [2] is 0.8 nM.

With `CC[C@@H](C)[C@H](C(=O)O)N1C[C@H](CN2CCC(c3cc(Cc4ccc(OCC(F)(F)F)cc4)nn3CC)CC2)[C@@H](c2cccc(F)c2)C1`, the IC90 worked out at 3.7 nM in assay [1] and 100 nM in assay [3]. Also, the IC50 in assay [2] came out at 0.5 nM.

In the case of `CCn1nc(Cc2ccc(OCc3ccccc3)cc2)cc1C1CCN(C[C@H]2CN([C@@H](C(=O)O)C(C)(C)C)C[C@@H]2c2cccc(F)c2)CC1`, the values for the IC90 in assay [1] and in assay [3] were 3.7 nM and 300 nM, respectively. Further, in assay [2], the IC50 came out at 1.1 nM.

For `CCOc1ccc(Cc2cc(C3CCN(C[C@H]4CN([C@@H](C(=O)O)[C@@H](C)CC)C[C@@H]4c4cccc(F)c4)CC3)n(CC)n2)cc1F`, the IC90 in assay [1] is below 0.14 nM; in assay [3], 11 nM. In addition, in assay [2], the IC50 worked out at 0.7 nM.

Turning to `CCn1nc(Cc2ccc(OCC(F)(F)F)cc2)cc1C1CCN(C[C@H]2CN([C@@H](C(=O)O)C(C)(C)C)C[C@@H]2c2cccc(F)c2)CC1`, the values for the IC90 in assay [1] and in assay [3] were 1.2 nM and 100 nM, respectively. The IC50 in assay [2] is 0.6 nM.

For `CCCOc1ccc(Cc2cc(C3CCN(C[C@H]4CN([C@@H](C(=O)O)C(C)C)C[C@@H]4c4cccc(F)c4)CC3)n(CC)n2)cc1`, the IC90 in assay [1] is 3.7 nM; in assay [3] it was above 300 nM. Also, in assay [2], the IC50 came out at 0.8 nM.

As for `CCOc1cccc(Cc2cc(C3CCN(C[C@H]4CN([C@@H](C(=O)O)[C@H](C)CC)C[C@@H]4c4cccc(F)c4)CC3)n(CC)n2)c1`, the IC90 in assay [1] was below 0.14 nM; in assay [3], above 300 nM. Moreover, the IC50 in assay [2] was determined as 0.8 nM.

Regarding `CCn1nc(Cc2ccc(OC(C)(C)C)cc2)cc1C1CCN(C[C@H]2CN([C@@H](C(=O)O)C(C)C)C[C@@H]2c2cccc(F)c2)CC1`, the IC90 in assay [1] is below 0.14 nM; in assay [3], 100 nM. In addition, the IC50 in assay [2] came to 0.8 nM.

Turning to `CC[C@H](C)[C@H](C(=O)O)N1C[C@H](CN2CCC(c3cc(Cc4ccc(Oc5ccccc5)cc4)nn3CC)CC2)[C@@H](c2cccc(F)c2)C1`, the IC90 is 1.2 nM in assay [1] and 100 nM in assay [3]. The IC50 in assay [2] came to 0.4 nM.

Consider `CCn1nc(Cc2ccc(OC)cc2)cc1C1CCN(C[C@H]2CN([C@@H](C(=O)O)C3CCCCC3)C[C@@H]2c2cccc(F)c2)CC1`, for which the IC90 in assay [1] was below 0.14 nM; in assay [3] it was 33 nM. The IC50 in assay [2] was 1.1 nM.

`CCn1nc(Cc2ccc(OC(C)(C)C)cc2)cc1C1CCN(C[C@H]2CN([C@@H](C(=O)O)C(C)(C)C)C[C@@H]2c2cccc(F)c2)CC1`: the IC90 worked out at 11 nM in assay [1] and 300 nM in assay [3]. Moreover, the IC50 in assay [2] was 2 nM.

For `CC[C@@H](C)[C@H](C(=O)O)N1C[C@H](CN2CCC(c3cc(Cc4ccccc4)nn3CC)CC2)[C@@H](c2cccc(F)c2)C1`, the values for the IC90 in assay [1] and in assay [3] were 0.4 nM and 300 nM, respectively. Moreover, in assay [2], the IC50 worked out at 0.9 nM.

Take `CC[C@@H](C)[C@H](C(=O)O)N1C[C@H](CN2CCC(c3cc(Cc4ccc(OC(F)F)cc4)nn3CC)CC2)[C@@H](c2cccc(F)c2)C1`: the IC90 is below 0.14 nM in assay [1] and 11 nM in assay [3]. In addition, the IC50 in assay [2] was determined as 0.6 nM.

With `CCn1nc(Cc2cccc3ccccc23)cc1C1CCN(C[C@H]2CN([C@@H](C(=O)O)C(C)(C)C)C[C@@H]2c2cccc(F)c2)CC1`, the IC90 was below 0.14 nM in assay [1] and 11 nM in assay [3]. The IC50 in assay [2] was 0.2 nM.

For the compound `CC[C@@H](C)[C@H](C(=O)O)N1C[C@H](CN2CCC(c3cc(Cc4ccc5ccccc5c4)nn3CC)CC2)[C@@H](c2cccc(F)c2)C1`, the IC90 in assay [1] was below 0.14 nM; in assay [3], 300 nM. Besides, the IC50 in assay [2] came to 0.2 nM.

For `CCOc1ccc(Cc2cc(C3CCN(C[C@H]4CN([C@@H](C(=O)O)C(C)C)C[C@@H]4c4cccc(F)c4)CC3)n(CC)n2)cc1F`, the IC90 in assay [1] was below 0.14 nM; in assay [3], 100 nM. In assay [2], the IC50 stood at 0.4 nM.

Turning to `CCn1nc(Cc2ccc(S(=O)(=O)c3ccccc3)cc2)cc1C1CCN(C[C@H]2CN([C@@H](C(=O)O)C(C)(C)C)C[C@@H]2c2cccc(F)c2)CC1`, the IC90 was below 0.14 nM in assay [1] and 3.7 nM in assay [3]. Also, the IC50 in assay [2] is 1.1 nM.

In the case of `CCn1nc(Cc2ccc(Cl)cc2)cc1C1CCN(C[C@H]2CN([C@@H](C(=O)O)C3CCCCC3)C[C@@H]2c2cccc(F)c2)CC1`, the values for the IC90 in assay [1] and in assay [3] were 0.4 nM and 100 nM, respectively. Besides, in assay [2], the IC50 was 0.9 nM.

For the compound `CCn1nc(Cc2ccc(OC3CCC3)cc2)cc1C1CCN(C[C@H]2CN([C@@H](C(=O)O)C(C)C)C[C@@H]2c2cccc(F)c2)CC1`, the IC90 in assay [1] came to 1.2 nM; in assay [3], 100 nM. In addition, the IC50 in assay [2] stood at 0.6 nM.

Consider `CCn1nc(CC2CCCCC2)cc1C1CCN(C[C@H]2CN([C@@H](C(=O)O)C(C)C)C[C@@H]2c2cccc(F)c2)CC1`, for which the results for the IC90 in assay [1] and in assay [3] were 33 nM and above 300 nM, respectively. Besides, the half-inhibitory concentration (IC50) in assay [2] came to 2.3 nM.

Consider `CCn1nc(Cc2ccc(S(=O)(=O)c3ccccc3)cc2)cc1C1CCN(C[C@H]2CN([C@@H](C(=O)O)C3CCCCC3)C[C@@H]2c2cccc(F)c2)CC1`, for which the IC90 was found to be 0.4 nM in assay [1] and 33 nM in assay [3]. Further, the IC50 in assay [2] is 0.8 nM.

On to `CC[C@H](C)[C@H](C(=O)O)N1C[C@H](CN2CCC(c3cc(Cc4ccc(O)cc4)nn3CC)CC2)[C@@H](c2cccc(F)c2)C1`, for which the results for the IC90 in assay [1] and in assay [3] were 0.4 nM and 11 nM, respectively. In addition, the IC50 in assay [2] came to 1.4 nM.

Consider `CCn1nc(Cc2ccc(Oc3ccccc3)cc2)cc1C1CCN(C[C@H]2CN([C@@H](C(=O)O)C(C)(C)C)C[C@@H]2c2cccc(F)c2)CC1`, for which the IC90 in assay [1] was 3.7 nM; in assay [3] it was 300 nM. Besides, the IC50 in assay [2] is 0.4 nM.

Regarding `CC[C@@H](C)[C@H](C(=O)O)N1C[C@H](CN2CCC(c3cc(Cc4ccc(C(F)(F)F)cc4)nn3CC)CC2)[C@@H](c2cccc(F)c2)C1`, the figures for the IC90 in assay [1] and in assay [3] were 0.4 nM and 100 nM, respectively. In addition, the IC50 in assay [2] worked out at 0.5 nM.

In the case of `CC[C@H](C)[C@H](C(=O)O)N1C[C@H](CN2CCC(c3cc(Cc4ccc(OCc5ccccc5)cc4)nn3CC)CC2)[C@@H](c2cccc(F)c2)C1`, the IC90 in assay [1] was 3.7 nM; in assay [3] it was 300 nM. Further, in assay [2], the IC50 was 0.7 nM.

As to `CCn1nc(Cc2cc(F)cc(F)c2)cc1C1CCN(C[C@H]2CN([C@@H](C(=O)O)C3CCCCC3)C[C@@H]2c2cccc(F)c2)CC1`, the results for the IC90 in assay [1] and in assay [3] were below 0.14 nM and 11 nM, respectively. In addition, in assay [2], the IC50 is 0.9 nM.

Consider `CCn1nc(Cc2ccc(Oc3ccccc3)cc2)cc1C1CCN(C[C@H]2CN([C@@H](C(=O)O)C3CCCCC3)C[C@@H]2c2cccc(F)c2)CC1`, for which the IC90 is 1.2 nM in assay [1] and 100 nM in assay [3]. Moreover, the IC50 in assay [2] came to 0.5 nM.

On to `CCn1nc(Cc2cccc(F)c2)cc1C1CCN(C[C@H]2CN([C@@H](C(=O)O)C3CCCCC3)C[C@@H]2c2cccc(F)c2)CC1`, for which the IC90 in assay [1] is below 0.14 nM; in assay [3] it was 33 nM. In assay [2], the IC50 is 1 nM.

As to `CCOc1ccc(Cc2cc(C3CCN(C[C@H]4CN([C@@H](C(=O)O)C(C)(C)C)C[C@@H]4c4cccc(F)c4)CC3)n(CC)n2)cc1F`, the IC90 in assay [1] is below 0.14 nM; in assay [3], 11 nM. In assay [2], the IC50 was found to be 0.7 nM.

For `CCn1nc(Cc2ccc(F)cc2F)cc1C1CCN(C[C@H]2CN([C@@H](C(=O)O)C(C)C)C[C@@H]2c2cccc(F)c2)CC1`, the IC90 in assay [1] was 100 nM; in assay [3] it was above 300 nM. Moreover, the IC50 in assay [2] came to 5 nM.

On to `CCn1nc(Cc2ccc(C(C)C)cc2)cc1C1CCN(C[C@H]2CN([C@@H](C(=O)O)C(C)(C)C)C[C@@H]2c2cccc(F)c2)CC1`, for which the IC90 is 0.4 nM in assay [1] and 33 nM in assay [3]. Besides, in assay [2], the IC50 turned out to be 0.6 nM.

In the case of `CCn1nc(Cc2ccc(OC(F)(F)F)cc2)cc1C1CCN(C[C@H]2CN([C@@H](C(=O)O)C(C)C)C[C@@H]2c2cccc(F)c2)CC1`, the IC90 in assay [1] was determined as 3.7 nM; in assay [3], 300 nM. Further, in assay [2], the IC50 came out at 0.8 nM.

Regarding `CC[C@H](C)[C@H](C(=O)O)N1C[C@H](CN2CCC(c3cc(Cc4ccc(C(F)(F)F)cc4)nn3CC)CC2)[C@@H](c2cccc(F)c2)C1`, the IC90 in assay [1] is below 0.14 nM; in assay [3], 33 nM. Moreover, in assay [2], the IC50 is 0.5 nM.

Turning to `CCn1nc(Cc2ccc(F)cc2F)cc1C1CCN(C[C@H]2CN([C@@H](C(=O)O)C3CCCCC3)C[C@@H]2c2cccc(F)c2)CC1`, the IC90 in assay [1] came to 0.4 nM; in assay [3] it was 33 nM. Besides, the IC50 in assay [2] was 1.5 nM.

Regarding `CCn1nc(Cc2cccc(C#N)c2)cc1C1CCN(C[C@H]2CN([C@@H](C(=O)O)C(C)(C)C)C[C@@H]2c2cccc(F)c2)CC1`, the figures for the IC90 in assay [1] and in assay [3] were below 0.14 nM and 11 nM, respectively. Besides, the IC50 in assay [2] worked out at 1 nM.

As to `CCn1nc(Cc2cc(C(F)(F)F)cc(C(F)(F)F)c2)cc1C1CCN(C[C@H]2CN([C@@H](C(=O)O)C(C)C)C[C@@H]2c2cccc(F)c2)CC1`, the IC90 in assay [1] was 100 nM; in assay [3], above 300 nM. Besides, the IC50 in assay [2] came to 3.2 nM.
